Measurements published in ChEMBL document CHEMBL3808334, “Synthesis and in vitro evaluation of novel triazine analogues as anticancer agents and their interaction studies with bovine serum albumin” (Eur J Med Chem, 2016).

Assays:
Type in all cases: functional
[1] = Growth inhibition of human RXF393 cells assessed as cell growth at 10^-4 M incubated for 48 hrs by sulforhodamine B assay; details: RXF 393, 48 h, read-out: Activity
[2] = Growth inhibition of human PC3 cells assessed as cell growth at 10^-4 M incubated for 48 hrs by sulforhodamine B assay; details: PC-3, 48 h, read-out: Activity
[3] = tested on: MDA-MB-231; assay: Growth inhibition of human MDA-MB-231 cells assessed as cell growth at 10^-4 M incubated for 48 hrs by sulforhodamine B assay; details: MDA-MB-231, 48 h, read-out: Activity
[4] = tested on: T47D; assay: Growth inhibition of human T47D cells assessed as cell growth at 10^-4 M incubated for 48 hrs by sulforhodamine B assay; details: read-out: Activity
[5] = tested on: NCI-H460; assay: Growth inhibition of human NCI-H460 cells incubated for 48 hrs by sulforhodamine B assay; details: NCI-H460, 48 h
How it was run: (§1)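 Cells were plated at 5,000–40,000 per well according to doubling time and preincubated 24 h at 37 °C in 5% CO2; time-zero plates were then TCA-fixed. Five concentrations (10-fold or ½-log dilutions, DMSO stock) were incubated 48 h. Cells were TCA-fixed, stained with 0.4% SRB and read at 515 nm. GI50 was taken where [(Ti−Tz)/(C−Tz)]×100 = 50.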

[6] = Growth inhibition of human SF539 cells incubated for 48 hrs by sulforhodamine B assay; details: SF-539, 48 h; how it was run: as §1
[7] = tested on: SK-MEL-28; assay: Growth inhibition of human SK-MEL-28 cells incubated for 48 hrs by sulforhodamine B assay; details: SK-MEL-28, 48 h; how it was run: as §1
[8] = tested on: 786-0; assay: Growth inhibition of human 786-0 cells incubated for 48 hrs by sulforhodamine B assay; details: 786-0, 48 h
How it was run: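 Five-dose assay: five concentrations from 10-fold or ½-log serial dilutions. Cells are plated at 5,000–40,000 per well according to doubling time, grown 24 h, then exposed 48 h at 37 °C, 5% CO₂. Fixed with cold 50% TCA (final addition) for 60 min at 4 °C and stained with 0.4% SRB in 1% acetic acid. Bound dye is solubilized in 10 mM Tris base and read at 515 nm. GI₅₀ is where [(Ti−Tz)/(C−Tz)]×100 = 50, with a time-zero plate as Tz.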

[9] = Growth inhibition of human OVCAR3 cells assessed as cell growth at 10^-8 M incubated for 48 hrs by sulforhodamine B assay; details: OVCAR-3, 48 h, read-out: Activity
[10] = tested on: NCI/ADR-RES; assay: Growth inhibition of human NCI/ADR-RES cells assessed as cell growth at 10^-8 M incubated for 48 hrs by sulforhodamine B assay; details: read-out: Activity
[11] = tested on: MDA-MB-231; assay: Growth inhibition of human MDA-MB-231 cells assessed as cell growth at 10^-5 M incubated for 48 hrs by sulforhodamine B assay; details: MDA-MB-231, 48 h, read-out: Activity
[12] = Growth inhibition of human Hs 578T cells assessed as cell growth at 10^-5 M incubated for 48 hrs by sulforhodamine B assay; details: read-out: Activity
[13] = tested on: MDA-MB-468; assay: Growth inhibition of human MDA-MB-468 cells assessed as cell growth at 10^-5 M incubated for 48 hrs by sulforhodamine B assay; details: MDA-MB-468, 48 h, read-out: Activity
[14] = tested on: KM12; assay: Growth inhibition of human KM12 cells assessed as cell growth at 10^-4 M incubated for 48 hrs by sulforhodamine B assay; details: KM12, 48 h, read-out: Activity
[15] = Growth inhibition of human SW620 cells assessed as cell growth at 10^-7 M incubated for 48 hrs by sulforhodamine B assay; details: SW-620, 48 h, read-out: Activity
[16] = Growth inhibition of human OVCAR5 cells assessed as cell growth at 10^-7 M incubated for 48 hrs by sulforhodamine B assay; details: OVCAR-5, 48 h, read-out: Activity
[17] = Growth inhibition of human OVCAR3 cells assessed as cell growth at 10 uM incubated for 48 hrs by sulforhodamine B assay; details: OVCAR-3, 48 h, read-out: Activity
[18] = tested on: T47D; assay: Growth inhibition of human T47D cells assessed as cell growth at 10 uM incubated for 48 hrs by sulforhodamine B assay; details: read-out: Activity
[19] = tested on: NCI-H23; assay: Growth inhibition of human NCI-H23 cells assessed as cell growth at 10^-8 M incubated for 48 hrs by sulforhodamine B assay; details: NCI-H23, 48 h, read-out: Activity
[20] = Growth inhibition of human HCT116 cells assessed as cell growth at 10^-8 M incubated for 48 hrs by sulforhodamine B assay; details: HCT-116, 48 h, read-out: Activity
How it was run: (§2)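 Cells seeded at 5,000–40,000/well according to doubling time and preincubated 24 h at 37 °C, 5% CO2. Time-zero plates were TCA-fixed. DMSO concentrate was diluted in medium with 50 µg/ml gentamicin to give five concentrations (10-fold or ½ log steps), then exposed 48 h. Cells were TCA-fixed, stained with 0.4% SRB and read at 515 nm. Percent growth was taken against time-zero and control; GI50, TGI and LC50 derived.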

[21] = tested on: SK-MEL-5; assay: Growth inhibition of human SK-MEL-5 cells assessed as cell growth at 10^-6 M incubated for 48 hrs by sulforhodamine B assay; details: SK-MEL-5, 48 h, read-out: Activity
[22] = Growth inhibition of human Caki1 cells assessed as cell growth at 10^-6 M incubated for 48 hrs by sulforhodamine B assay; details: CAKI-1, 48 h, read-out: Activity; how it was run: as §2
[23] = Growth inhibition of human SNB19 cells assessed as cell growth at 10^-5 M incubated for 48 hrs by sulforhodamine B assay; details: SNB-19, 48 h, read-out: Activity
[24] = tested on: SK-MEL-28; assay: Growth inhibition of human SK-MEL-28 cells assessed as cell growth at 10^-5 M incubated for 48 hrs by sulforhodamine B assay; details: SK-MEL-28, 48 h, read-out: Activity
[25] = Growth inhibition of human OVCAR4 cells assessed as cell growth at 10^-5 M incubated for 48 hrs by sulforhodamine B assay; details: OVCAR-4, 48 h, read-out: Activity
[26] = Growth inhibition of human MOLT4 cells assessed as cell growth at 10 uM incubated for 48 hrs by sulforhodamine B assay; details: MOLT-4, 48 h, read-out: Activity
[27] = Growth inhibition of human melanoma cells incubated for 48 hrs by sulforhodamine B assay; details: Melanoma cell; for CC50: read-out: LC50 (the source's name)
[28] = read-out: LC50 (the source's name)
[29] = read-out: pLC50 (the source's name) (converted)

c1ccc2[nH]c(-c3ccc(Nc4nc(N5CCCCC5)nc(N5CCOCC5)n4)cc3)nc2c1
growth at 100 µM [1]: -46% | growth at 100 µM [2]: -19% | growth at 100 µM [3]: -16% | growth at 100 µM [4]: -43% | GI50 ([5]; read-out: GI50): 2440 nM | CC50 [5, 28]: > 100000 nM | TGI ([5]; read-out: TGI): 6180 nM | GI50 ([5]; read-out: pGI50 (converted)): 2450 nM | CC50 [5, 29]: > 100000 nM | TGI ([5]; read-out: pTGI (converted)): 6170 nM | GI50 ([6]; read-out: GI50): 2140 nM | CC50 [6, 28]: 28500 nM | TGI ([6]; read-out: TGI): 5750 nM | GI50 ([6]; read-out: pGI50 (converted)): 2140 nM | CC50 [6, 29]: 28200 nM | TGI ([6]; read-out: pTGI (converted)): 5750 nM | GI50 ([7]; read-out: GI50): 1800 nM | CC50 [7, 28]: 8970 nM | TGI ([7]; read-out: TGI): 4020 nM | GI50 ([7]; read-out: pGI50 (converted)): 1820 nM | CC50 [7, 29]: 8910 nM | TGI ([7]; read-out: pTGI (converted)): 3980 nM | GI50 ([8]; read-out: GI50): 1540 nM | CC50 [8, 28]: 6680 nM | TGI ([8]; read-out: TGI): 3210 nM | GI50 ([8]; read-out: pGI50 (converted)): 1550 nM | CC50 [8, 29]: 6610 nM | TGI ([8]; read-out: pTGI (converted)): 3240 nM | growth at 0.01 µM [9]: 103% | growth at 0.01 µM [10]: 99% | growth at 10 µM [11]: -13% | growth at 10 µM [12]: -6% | growth at 10 µM [13]: -24% | growth at 100 µM [14]: -40% | growth at 0.1 µM [15]: 92% | growth at 0.1 µM [16]: 100% | growth at 10 µM [17]: 10.9% | growth at 10 µM [18]: 23.4% | growth at 0.01 µM [19]: 98% | growth at 0.01 µM [20]: 100% | growth at 1 µM [21]: 97% | growth at 1 µM [22]: 87% | growth at 10 µM [23]: 13% | growth at 10 µM [24]: -57% | growth at 10 µM [25]: 22% | growth at 10 µM [26]: 13.7% | GI50 [27]: 1950 nM | TGI [27]: 4180 nM | CC50 [27]: 11800 nM

Clc1ccc(-c2nc(Nc3ccc(-c4nc5ccccc5[nH]4)cc3)nc(N3CCOCC3)n2)cc1
growth at 100 µM [1]: -30% | growth at 100 µM [2]: -45% | growth at 100 µM [3]: -22% | growth at 100 µM [4]: -32% | GI50 ([5]; read-out: GI50): 222 nM | TGI ([5]; read-out: TGI): 491 nM | GI50 ([5]; read-out: pGI50 (converted)): 224 nM | TGI ([5]; read-out: pTGI (converted)): 490 nM | GI50 ([6]; read-out: GI50): 520 nM | TGI ([6]; read-out: TGI): 1830 nM | GI50 ([6]; read-out: pGI50 (converted)): 525 nM | TGI ([6]; read-out: pTGI (converted)): 1820 nM | GI50 ([7]; read-out: GI50): 1600 nM | TGI ([7]; read-out: TGI): 3220 nM | GI50 ([7]; read-out: pGI50 (converted)): 1580 nM | TGI ([7]; read-out: pTGI (converted)): 3240 nM | GI50 ([8]; read-out: GI50): 177 nM | TGI ([8]; read-out: TGI): 348 nM | GI50 ([8]; read-out: pGI50 (converted)): 178 nM | TGI ([8]; read-out: pTGI (converted)): 347 nM | growth at 0.01 µM [9]: 99% | growth at 0.01 µM [10]: 98% | growth at 10 µM [11]: -76% | growth at 10 µM [12]: -47% | growth at 10 µM [13]: -71% | growth at 100 µM [14]: -67% | growth at 0.1 µM [15]: 95% | growth at 0.1 µM [16]: 92% | growth at 10 µM [17]: -95.6% | growth at 10 µM [18]: -64.8% | growth at 0.01 µM [19]: 97% | growth at 0.01 µM [20]: 99% | growth at 1 µM [21]: 93% | growth at 1 µM [22]: 76% | growth at 10 µM [23]: -70% | growth at 10 µM [24]: -81% | growth at 10 µM [25]: -86% | growth at 10 µM [26]: -91.6% | GI50 [27]: 1070 nM | TGI [27]: 2480 nM | CC50 [27]: 5790 nM
